Experimental data reported in ChEMBL document CHEMBL4680371, “Design and Structure-Activity Relationship of a Potent Furin Inhibitor Derived from Influenza Hemagglutinin” (ACS Med Chem Lett, 2021).
Where a SMILES comes first, the peptide text is derived from it. [ ]: non-standard residue; d: D form. Abu = CC[C@H](N)C(=O)O

The compounds below were run against Furin (Homo sapiens, UniProt P09958) (assay: Inhibition of recombinant soluble human furin using pyroGlu-Arg-Thr-Lys-Arg-methyl-coumaryl-7-amide as substrate measured after 1 hr).
Sequence of Furin (P09958 whole entry): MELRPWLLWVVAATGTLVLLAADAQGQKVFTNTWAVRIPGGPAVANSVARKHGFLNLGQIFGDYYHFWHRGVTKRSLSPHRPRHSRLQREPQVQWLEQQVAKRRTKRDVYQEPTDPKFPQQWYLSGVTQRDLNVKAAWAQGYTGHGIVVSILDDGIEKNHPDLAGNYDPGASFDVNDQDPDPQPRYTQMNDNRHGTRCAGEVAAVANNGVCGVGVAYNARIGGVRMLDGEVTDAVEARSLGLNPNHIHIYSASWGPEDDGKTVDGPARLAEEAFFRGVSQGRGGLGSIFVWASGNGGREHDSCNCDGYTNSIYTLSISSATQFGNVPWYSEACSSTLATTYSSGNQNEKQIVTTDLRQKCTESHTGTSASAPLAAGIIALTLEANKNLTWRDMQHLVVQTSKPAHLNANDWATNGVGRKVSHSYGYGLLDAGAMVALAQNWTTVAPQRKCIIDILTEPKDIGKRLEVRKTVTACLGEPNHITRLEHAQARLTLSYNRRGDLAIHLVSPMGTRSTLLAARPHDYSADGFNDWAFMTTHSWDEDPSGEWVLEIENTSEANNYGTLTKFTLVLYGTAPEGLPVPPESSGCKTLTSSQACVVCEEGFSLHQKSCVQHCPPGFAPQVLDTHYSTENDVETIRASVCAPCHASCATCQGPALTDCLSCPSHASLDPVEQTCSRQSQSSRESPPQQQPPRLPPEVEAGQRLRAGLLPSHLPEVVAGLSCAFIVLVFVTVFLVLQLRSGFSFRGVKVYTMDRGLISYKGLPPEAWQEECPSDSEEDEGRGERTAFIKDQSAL
Summary of the method: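 Soluble human recombinant furin was tested in a competitive kinetic assay. Ki is reported as the mean ± SD of at least two independent experiments.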
With `CC(=O)N[C@@H](CCCNC(=N)N)C(=O)N[C@@H](C)C(=O)N[C@@H](CCCNC(=N)N)C(=O)NCC(=O)N[C@@H](CCCNC(=N)N)C(=O)N[C@@H](CCCCN)C(=O)N[C@@H](CCCCN)C(=O)N[C@@H](CCCNC(=N)N)C(=O)N[C@H](C(N)=O)[C@@H](C)O` the Ki was 0.036 µM.
For `CC(=O)N[C@@H](CCCNC(=N)N)C(=O)N[C@@H](C)C(=O)N[C@@H](CO)C(=O)N[C@@H](CCCNC(=N)N)C(=O)N[C@@H](CCCNC(=N)N)C(=O)N[C@@H](CCCCN)C(=O)N[C@@H](CCCCN)C(=O)N[C@@H](CCCNC(=N)N)C(=O)N[C@H](C(N)=O)[C@@H](C)O`, the Ki was 0.029 µM.
With `CC(=O)N[C@@H](C)C(=O)N[C@@H](Cc1c[nH]c2ccccc12)C(=O)N[C@@H](CCCNC(=N)N)C(=O)N[C@@H](CCCNC(=N)N)C(=O)N[C@@H](CCCNC(=N)N)C(=O)N[C@@H](CCCCN)C(=O)N[C@@H](CCCCN)C(=O)N[C@@H](CCCNC(=N)N)C(=O)N[C@H](C(N)=O)[C@@H](C)O` (Ac-AWRRRKKRT-NH2) the Ki was 0.03 µM.
With `CC(=O)N[C@@H](CCCNC(=N)N)C(=O)N[C@@H](C)C(=O)NCC(=O)N[C@@H](CCCNC(=N)N)C(=O)N[C@@H](CCCNC(=N)N)C(=O)N[C@@H](CCCCN)C(=O)N[C@@H](CCCCN)C(=O)N[C@@H](CCCNC(=N)N)C(=O)N[C@H](C(N)=O)[C@@H](C)O` the Ki was 0.035 µM.
Compound `CC(=O)N[C@@H](CCCNC(=N)N)C(=O)N[C@@H](CCCCN)C(=O)N[C@@H](CCCNC(=N)N)C(=O)N[C@@H](CCCNC(=N)N)C(=O)N[C@@H](CCCNC(=N)N)C(=O)N[C@@H](CCCCN)C(=O)N[C@@H](CCCCN)C(=O)N[C@@H](CCCNC(=N)N)C(=O)N[C@H](C(N)=O)[C@@H](C)O` has a Ki of 0.016 µM.
`CC(=O)N[C@@H](CCCNC(=N)N)C(=O)N[C@@H](C)C(=O)N[C@@H](CCCNC(=N)N)C(=O)N[C@H](C(=O)N[C@@H](CCCNC(=N)N)C(=O)N[C@@H](CCCCN)C(=O)N[C@@H](CCCCN)C(=O)N[C@@H](CCCNC(=N)N)C(=O)N[C@H](C(N)=O)[C@@H](C)O)[C@@H](C)O` showed a Ki of 0.008 µM.
With `CC(=O)N[C@@H](CCCNC(=N)N)C(=O)N1CCC[C@H]1C(=O)N[C@@H](CCCNC(=N)N)C(=O)N[C@@H](CCCNC(=N)N)C(=O)N[C@@H](CCCNC(=N)N)C(=O)N[C@@H](CCCCN)C(=O)N[C@@H](CCCCN)C(=O)N[C@@H](CCCNC(=N)N)C(=O)N[C@H](C(N)=O)[C@@H](C)O` the Ki was 0.017 µM.
`CC[C@H](C)[C@H](NC(=O)[C@H](CCCNC(=N)N)NC(=O)[C@H](C)NC(=O)[C@H](CCC(N)=O)NC(C)=O)C(=O)N[C@@H](CCCNC(=N)N)C(=O)N[C@@H](CCCCN)C(=O)N[C@@H](CCCCN)C(=O)N[C@@H](CCCNC(=N)N)C(=O)N[C@H](C(N)=O)[C@@H](C)O` (Ac-QARIRKKRT-NH2) gave a Ki of 0.009 µM.
Work on `CC(=O)N[C@@H](CCCNC(=N)N)C(=O)N[C@@H](C)C(=O)N[C@@H](CC(N)=O)C(=O)N[C@@H](CCCNC(=N)N)C(=O)N[C@@H](CCCNC(=N)N)C(=O)N[C@@H](CCCCN)C(=O)N[C@@H](CCCCN)C(=O)N[C@@H](CCCNC(=N)N)C(=O)N[C@H](C(N)=O)[C@@H](C)O` yielded a Ki of 0.027 µM.
Compound `CC[C@H](NC(=O)[C@H](CCCNC(=N)N)NC(=O)[C@H](C)NC(=O)[C@H](CCCNC(=N)N)NC(C)=O)C(=O)N[C@@H](CCCNC(=N)N)C(=O)N[C@@H](CCCCN)C(=O)N[C@@H](CCCCN)C(=O)N[C@@H](CCCNC(=N)N)C(=O)N[C@H](C(N)=O)[C@@H](C)O` has a Ki of 0.011 µM.
With `CC(=O)N[C@@H](CCCNC(=N)N)C(=O)N[C@@H](CCC(=O)O)C(=O)N[C@@H](CCCNC(=N)N)C(=O)N[C@@H](CCCNC(=N)N)C(=O)N[C@@H](CCCNC(=N)N)C(=O)N[C@@H](CCCCN)C(=O)N[C@@H](CCCCN)C(=O)N[C@@H](CCCNC(=N)N)C(=O)N[C@H](C(N)=O)[C@@H](C)O` the Ki was 0.024 µM.
`CC[C@H](C)[C@H](NC(=O)[C@H](CCCNC(=N)N)NC(=O)[C@H](C)NC(=O)[C@@H](NC(C)=O)[C@@H](C)O)C(=O)N[C@@H](CCCNC(=N)N)C(=O)N[C@@H](CCCCN)C(=O)N[C@@H](CCCCN)C(=O)N[C@@H](CCCNC(=N)N)C(=O)N[C@H](C(N)=O)[C@@H](C)O` (Ac-TARIRKKRT-NH2) was tested, and the Ki was 0.011 µM.
Compound `CC[C@H](C)[C@H](NC(C)=O)C(=O)N[C@@H](C)C(=O)N[C@@H](CCCNC(=N)N)C(=O)N[C@@H](CCCNC(=N)N)C(=O)N[C@@H](CCCNC(=N)N)C(=O)N[C@@H](CCCCN)C(=O)N[C@@H](CCCCN)C(=O)N[C@@H](CCCNC(=N)N)C(=O)N[C@H](C(N)=O)[C@@H](C)O` has a Ki of 0.011 µM.
`CC(=O)N[C@@H](Cc1ccc(O)cc1)C(=O)N[C@@H](C)C(=O)N[C@@H](CCCNC(=N)N)C(=O)N[C@@H](CCCNC(=N)N)C(=O)N[C@@H](CCCNC(=N)N)C(=O)N[C@@H](CCCCN)C(=O)N[C@@H](CCCCN)C(=O)N[C@@H](CCCNC(=N)N)C(=O)N[C@H](C(N)=O)[C@@H](C)O` gave a Ki of 0.018 µM.
`CC(=O)N[C@@H](Cc1c[nH]cn1)C(=O)N[C@@H](C)C(=O)N[C@@H](CCCNC(=N)N)C(=O)N[C@@H](CCCNC(=N)N)C(=O)N[C@@H](CCCNC(=N)N)C(=O)N[C@@H](CCCCN)C(=O)N[C@@H](CCCCN)C(=O)N[C@@H](CCCNC(=N)N)C(=O)N[C@H](C(N)=O)[C@@H](C)O` showed a Ki of 0.012 µM.
With `CC[C@H](NC(=O)[C@H](CCCNC(=N)N)NC(=O)[C@H](C)NC(=O)CNC(C)=O)C(=O)N[C@@H](CCCNC(=N)N)C(=O)N[C@@H](CCCCN)C(=O)N[C@@H](CCCCN)C(=O)N[C@@H](CCCNC(=N)N)C(=O)N[C@H](C(N)=O)[C@@H](C)O` (Ac-GAR[Abu]RKKRT-NH2) the Ki was 0.01 µM.
`CC(=O)N[C@@H](CCCNC(=N)N)C(=O)N[C@@H](CC(C)C)C(=O)N[C@@H](CCCNC(=N)N)C(=O)N[C@@H](CCCNC(=N)N)C(=O)N[C@@H](CCCNC(=N)N)C(=O)N[C@@H](CCCCN)C(=O)N[C@@H](CCCCN)C(=O)N[C@@H](CCCNC(=N)N)C(=O)N[C@H](C(N)=O)[C@@H](C)O` showed a Ki of 0.023 µM.
`CC(=O)N[C@@H](CO)C(=O)N[C@@H](C)C(=O)N[C@@H](CCCNC(=N)N)C(=O)N[C@@H](CCCNC(=N)N)C(=O)N[C@@H](CCCNC(=N)N)C(=O)N[C@@H](CCCCN)C(=O)N[C@@H](CCCCN)C(=O)N[C@@H](CCCNC(=N)N)C(=O)N[C@H](C(N)=O)[C@@H](C)O` was tested, and the Ki was 0.011 µM.
Work on `CC(=O)N1CCC[C@H]1C(=O)N[C@@H](C)C(=O)N[C@@H](CCCNC(=N)N)C(=O)N[C@@H](CCCNC(=N)N)C(=O)N[C@@H](CCCNC(=N)N)C(=O)N[C@@H](CCCCN)C(=O)N[C@@H](CCCCN)C(=O)N[C@@H](CCCNC(=N)N)C(=O)N[C@H](C(N)=O)[C@@H](C)O` yielded a Ki of 0.01 µM.
`CC(=O)N[C@@H](CCCNC(=N)N)C(=O)N[C@@H](C)C(=O)N[C@@H](CCCNC(=N)N)C(=O)NC(C)(C)C(=O)N[C@@H](CCCNC(=N)N)C(=O)N[C@@H](CCCCN)C(=O)N[C@@H](CCCCN)C(=O)N[C@@H](CCCNC(=N)N)C(=O)N[C@H](C(N)=O)[C@@H](C)O` was tested, and the Ki was 0.034 µM.
With `CC[C@H](NC(=O)[C@H](CCCNC(=N)N)NC(=O)[C@H](C)NC(=O)[C@@H](CO)NC(C)=O)C(=O)N[C@@H](CCCNC(=N)N)C(=O)N[C@@H](CCCCN)C(=O)N[C@@H](CCCCN)C(=O)N[C@@H](CCCNC(=N)N)C(=O)N[C@H](C(N)=O)[C@@H](C)O` the Ki was 0.015 µM.
Compound `CC(=O)N[C@@H](CCCNC(=N)N)C(=O)N[C@@H](Cc1c[nH]c2ccccc12)C(=O)N[C@@H](CCCNC(=N)N)C(=O)N[C@@H](CCCNC(=N)N)C(=O)N[C@@H](CCCNC(=N)N)C(=O)N[C@@H](CCCCN)C(=O)N[C@@H](CCCCN)C(=O)N[C@@H](CCCNC(=N)N)C(=O)N[C@H](C(N)=O)[C@@H](C)O` has a Ki of 0.029 µM.
